Test results published in ChEMBL document CHEMBL2073884, “Functional characterization of pH-sensitive organic anion transporting polypeptide OATP-B in human” (J Pharmacol Exp Ther, 2004).

How the values were obtained:
Format in all cases: functional, cell-based
[1] = target: T1, Solute carrier organic anion transporter family member 2B1 (Homo sapiens, UniProt O94956); experiment: TP_TRANSPORTER: uptake (pH 5.0) of Lactate at a concentration of 1.91 u M in OATP-B-expressing HEK293 cells; conditions: hek293, pH 5, 1.91 µM
T1 sequence (O94956 whole entry): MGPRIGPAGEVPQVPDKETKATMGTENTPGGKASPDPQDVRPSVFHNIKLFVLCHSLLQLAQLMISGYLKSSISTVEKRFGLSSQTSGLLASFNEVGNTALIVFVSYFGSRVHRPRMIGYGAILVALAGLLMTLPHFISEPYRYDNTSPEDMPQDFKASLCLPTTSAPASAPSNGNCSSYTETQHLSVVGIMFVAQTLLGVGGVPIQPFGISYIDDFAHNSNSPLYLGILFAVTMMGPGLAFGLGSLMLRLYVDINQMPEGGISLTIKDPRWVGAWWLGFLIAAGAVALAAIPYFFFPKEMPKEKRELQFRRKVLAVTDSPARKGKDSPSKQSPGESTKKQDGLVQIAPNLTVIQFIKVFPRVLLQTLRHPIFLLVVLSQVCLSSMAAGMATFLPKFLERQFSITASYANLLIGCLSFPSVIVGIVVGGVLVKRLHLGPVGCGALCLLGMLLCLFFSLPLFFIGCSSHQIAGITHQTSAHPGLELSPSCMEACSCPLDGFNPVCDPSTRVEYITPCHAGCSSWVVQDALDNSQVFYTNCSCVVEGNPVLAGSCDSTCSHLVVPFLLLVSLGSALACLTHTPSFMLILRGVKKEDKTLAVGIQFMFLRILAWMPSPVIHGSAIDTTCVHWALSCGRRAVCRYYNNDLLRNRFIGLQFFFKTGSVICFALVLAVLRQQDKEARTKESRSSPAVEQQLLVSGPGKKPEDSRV
Method in brief: (§1)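 HEK293 cells transiently transfected with pcDNA3/OATP-B (calcium phosphate) or empty vector were used 40-48 h later. Suspensions were preincubated 20 min at 37°C in HEPES saline (pH 7.4), then incubated 10 min in MES/Tris-buffered uptake medium (pH 5.0 or 7.4). Cells were separated by silicone-oil centrifugal filtration. Uptake was inulin-corrected, expressed as µL/mg protein, and mock-subtracted; n=3-4.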

[2] = target: T1, Solute carrier organic anion transporter family member 2B1; experiment: TP_TRANSPORTER: uptake (pH 7.4) of Lactate at a concentration of 1.91 u M in OATP-B-expressing HEK293 cells; conditions: hek293, pH 7.4, 1.91 µM; method in brief: as §1
[3] = target: T1, Solute carrier organic anion transporter family member 2B1; experiment: TP_TRANSPORTER: uptake (pH 7.4) of Estradiol-17beta-D-glucuronide at a concentration of 5.72 nM in OATP-B-expressing HEK293 cells; conditions: hek293, pH 7.4, 0.00572 µM
Method in brief: (§2)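 HEK293 cells transiently transfected with OATP-B cDNA (calcium phosphate) or vector alone (mock), used 40-48 h later as suspensions. Preincubated 20 min at 37°C in HEPES buffer pH 7.4, then incubated with radiolabeled compound in uptake medium pH 5.0 or 7.4. DHEAS was taken up for 5 min; estradiol-17ß-glucuronide for 10 min. Cells separated by silicone oil/paraffin centrifugal filtration and counted by scintillation. Uptake (µL/mg protein) corrected for [14C]inulin adsorption; mock subtracted; n=3 or 4.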

[4] = target: T1, Solute carrier organic anion transporter family member 2B1; experiment: TP_TRANSPORTER: uptake (pH 5.0) of Estradiol-17beta-D-glucuronide at a concentration of 5.72 nM in OATP-B-expressing HEK293 cells; conditions: hek293, pH 5, 0.00572 µM; method in brief: as §2
[5] = target: T1, Solute carrier organic anion transporter family member 2B1; experiment: TP_TRANSPORTER: uptake (pH 5.0) of Estrone-3-sulfate at a concentration of 5.43 nM in OATP-B-expressing HEK293 cells; conditions: hek293, pH 5, 0.00543 µM
Method in brief: (§3)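 OATP-B- or vector-transfected HEK293 cells were harvested 40-48 h after transfection and preincubated 20 min at 37°C in pH 7.4 HEPES saline. [3H]estrone-3-sulfate uptake was run for 1 min in uptake medium at pH 5.0 or 7.4 and stopped by silicone-oil centrifugal filtration. Radioactivity was counted by scintillation, corrected for [14C]inulin adsorption and given as µL/mg protein. Mock uptake was subtracted; n=3-4.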

[6] = target: T1, Solute carrier organic anion transporter family member 2B1; experiment: TP_TRANSPORTER: uptake (pH 7.4) of Estrone-3-sulfate at a concentration of 5.43 nM in OATP-B-expressing HEK293 cells; conditions: hek293, pH 7.4, 0.00543 µM; method in brief: as §3
[7] = target: T1, Solute carrier organic anion transporter family member 2B1; experiment: TP_TRANSPORTER: uptake (pH 5.0) of Fexofenadine at a concentration of 10 u M in OATP-B-expressing HEK293 cells; conditions: hek293, pH 5, 10 µM
Method in brief: (§4)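 Transiently transfected OATP-B or mock HEK293 cells were preincubated 20 min at 37°C (pH 7.4), then exposed for 30 min to uptake medium at pH 5.0 or 7.4. Pellets were collected through silicone oil, sonicated, extracted in 50% methanol, dried and quantified by HPLC (ODS column, fluorescence ex 240/em 290 nm). Results are µL/mg protein after mock subtraction; n=3-4.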

[8] = target: T1, Solute carrier organic anion transporter family member 2B1; experiment: TP_TRANSPORTER: uptake (pH 7.4) of Fexofenadine at a concentration of 10 u M in OATP-B-expressing HEK293 cells; conditions: hek293, pH 7.4, 10 µM; method in brief: as §4
[9] = target: T1, Solute carrier organic anion transporter family member 2B1; experiment: TP_TRANSPORTER: uptake (pH 5.0) of Dehydroepiandrosterone-3-sulfate at a concentration of 2.98 nM in OATP-B-expressing HEK293 cells; conditions: hek293, pH 5, 0.00298 µM; method in brief: as §2
[10] = target: T1, Solute carrier organic anion transporter family member 2B1; experiment: TP_TRANSPORTER: uptake (pH 7.4) of Dehydroepiandrosterone-3-sulfate at a concentration of 2.98 nM in OATP-B-expressing HEK293 cells; conditions: hek293, pH 7.4, 0.00298 µM; method in brief: as §2
[11] = target: T1, Solute carrier organic anion transporter family member 2B1; experiment: TP_TRANSPORTER: uptake (pH 5.0) of Pravastatin at a concentration of 14.7 u M in OATP-B-expressing HEK293 cells; conditions: hek293, pH 5, 14.7 µM; method in brief: as §1
[12] = target: T1, Solute carrier organic anion transporter family member 2B1; experiment: TP_TRANSPORTER: uptake (pH 7.4) of Pravastatin at a concentration of 14.7 u M in OATP-B-expressing HEK293 cells; conditions: hek293, pH 7.4, 14.7 µM; method in brief: as §1
[13] = substrate: C[C@]12CC[C@@H]3c4ccc(OS(=O)(=O)O)cc4CC[C@H]3[C@@H]1CCC2=O; experiment: TP_TRANSPORTER: uptake (pH 7.4) in OATP-B-expressing HEK293 cells
Method in brief: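 OATP-B- or mock-transfected HEK293 suspensions. Preincubated 20 min at 37°C at pH 7.4, then substrate uptake in medium at pH 7.4 (Tris-adjusted). Uptake was separated by centrifugal filtration through oil and measured by scintillation, or by HPLC-fluorescence for fexofenadine. Expressed as cell-to-medium ratio (µL/mg protein), corrected by [14C]inulin space; OATP-B-specific = transfected minus mock; n=3 or 4.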

[14] = substrate: C[C@]12CC[C@@H]3c4ccc(OS(=O)(=O)O)cc4CC[C@H]3[C@@H]1CCC2=O; experiment: (§5) TP_TRANSPORTER: uptake (pH 5.0) in OATP-B-expressing HEK293 cells
[15] = substrate: CC[C@H](C)C(=O)O[C@H]1C[C@H](O)C=C2C=C[C@H](C)[C@H](CC[C@@H](O)C[C@@H](O)CC(=O)O)[C@H]21; experiment: as §5

With `C[C@@H](O)C(=O)O` [D-LACTIC ACID] the Activity [1] was “is not a substrate [-]” and the Activity [2] was “is not a substrate [-]”.

For `C[C@]12CC[C@@H]3c4ccc(O)cc4CC[C@H]3[C@@H]1CC[C@@H]2O[C@@H]1O[C@H](C(=O)O)[C@@H](O)[C@H](O)[C@H]1O` [ESTRADIOL 17B GLUCURONIDE], the Activity [3] was “is not a substrate [-]” and the Activity [4] was “is not a substrate [-]”.

For `C[C@]12CC[C@@H]3c4ccc(OS(=O)(=O)O)cc4CC[C@H]3[C@@H]1CCC2=O` [ESTRONE SULFURIC ACID], the Activity [5] was “substrate [+]” and the Activity [6] was “substrate [+]”.

In the case of `CC(C)(C(=O)O)c1ccc(C(O)CCCN2CCC(C(O)(c3ccccc3)c3ccccc3)CC2)cc1` (stereo not given) [FEXOFENADINE], the Activity [7] is reported as “substrate [+]” and the Activity [8] is reported as “substrate [+]”.

With `C[C@]12CC[C@H](OS(=O)(=O)O)CC1=CC[C@@H]1[C@@H]2CC[C@]2(C)C(=O)CC[C@@H]12` [PRASTERONE SULFURIC ACID] the Activity [9] was “substrate [+]” and the Activity [10] was “substrate [+]”.

In the case of `CC[C@H](C)C(=O)O[C@H]1C[C@H](O)C=C2C=C[C@H](C)[C@H](CC[C@@H](O)C[C@@H](O)CC(=O)O)[C@H]21` [PRAVASTATIN], the Activity [11] is reported as “substrate [+]” and the Activity [12] is reported as “is not a substrate [-]”.

B1: Solute carrier organic anion transporter family member 2B1 (Homo sapiens) (protein)
chain: T1 sequence (O94956 whole entry)
Molecule B1 has a Km [13] of 8.09 µM, a Km [14] of 13.1 µM and a Km [15] of 2250 µM.
